High-throughput results as filed in PubChem.
ZTA counter: blocks Epstein-Barr virus ZTA, an EBNA-1 counter-screen | P03206 | ZTA-DNA binding, fluorescence polarization | inhibition, % at 11 µM | 320,000 tested, 0.15% active; in the data active = inhibition above about 33%
Target sequence (P03206 whole entry, looked up): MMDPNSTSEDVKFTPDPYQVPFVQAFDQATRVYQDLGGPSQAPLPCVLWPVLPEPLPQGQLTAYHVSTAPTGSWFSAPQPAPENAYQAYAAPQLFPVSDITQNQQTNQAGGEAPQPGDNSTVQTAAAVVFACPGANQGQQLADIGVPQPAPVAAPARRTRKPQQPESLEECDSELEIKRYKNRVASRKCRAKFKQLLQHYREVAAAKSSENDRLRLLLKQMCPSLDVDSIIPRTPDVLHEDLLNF
NS3 helicase inh: inhibitors of HCV NS3 helicase, primary screen, biochemical, Cy5 molecular beacon fluorescence. Hepatitis C virus NS3 helicase. NS3 helicase DNA unwinding. inhibition, % at 10.9 µM. 290,000 tested, 0.56% active;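 active = inhibition above the mean of all tested compounds plus 3 SD, set per campaign, cut at about 35% in these data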;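 note: 0% = DMSO wells and 100% = thioflavine S control wells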
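Control set: DMSO versus 110 µM thioflavine S; Material: NS3 helicase fragment of HCV; Measured by: Cy5 fluorescence at 0 and 60 min, beacon hairpin quenching; Read-out basis: percent inhibition from t60/t0 fluorescence ratio; Times: reaction time 60 min, 25 °C; Repeats: single replicate; Compound dosing: single dose, 10.9 µM nominal final, DMSO 0.8% final.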
DNA FID counter: compounds displacing fluorescent DNA intercalator, primary screen, artefact control for HCV NS3 helicase inhibitor project, biochemical, FID fluorescence; DNA fluorescent intercalator displacement; inhibition, % at 7.9 µM; 290,000 tested, 0.17% active; AID 1845, 2009; in the data active = inhibition above about 37%;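 note: 0% = vehicle and 100% = reference compound; higher means more ethidium bromide displaced from hairpin DNA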
NR3A LBD binder: binders of NR3A ligand-binding domain, primary screen, biophysical, differential scanning fluorimetry, uHTS; Glutamate receptor ionotropic, NMDA 3A (GRIN3A) ligand-binding domain; NR3A LBD differential scanning fluorimetry, Tm shift; 0% = protein alone, 100% = glycine-bound protein; Tm shift relative to glycine control, % at 25 µM; 340,000 tested, 2.5% active; AID 1259313, 2017;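 active = melting temperature shift of at least 10% of the positive control shift, at one fixed dose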
EBNA-1 inhibitor: EBNA-1 DNA-binding inhibitors, primary screen, biochemical, fluorescence polarization; inhibition, % at 14.8 µM; 300,000 tested, 0.34% active; AID 1950, 2009; in the data active = inhibition above about 28%
FGF22 binding: binders of human FGF22 protein, primary screen, FGF22 synaptogenesis inhibitor project, biophysical, thermal shift, single point. Fibroblast growth factor 22 (Homo sapiens), Q9HCT0. recombinant FGF22 thermal shift, SYPRO orange fluorescence; percent of sucrose octasulfate shift, DMSO zero. activity (Tm shift, normalised), % at 9.99 µM. 340,000 tested, 1.5% active;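 active = mean Tm shift, scaled 0 neutral to 100 positive control, at about 1.3% or above, every replicate too, limit read from the data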
Target sequence (Q9HCT0 whole entry, looked up): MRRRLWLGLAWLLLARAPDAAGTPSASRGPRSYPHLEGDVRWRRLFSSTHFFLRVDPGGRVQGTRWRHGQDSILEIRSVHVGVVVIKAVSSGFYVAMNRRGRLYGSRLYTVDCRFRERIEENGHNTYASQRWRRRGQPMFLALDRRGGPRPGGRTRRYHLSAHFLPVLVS
Numbers without * were called inactive; . = no result given. Compounds with a hit are over-represented: about 3.6% of the library has one in this group of screens.

SMILES	ZTA counter	NS3 helicase inh	DNA FID counter	NR3A LBD binder	EBNA-1 inhibitor	FGF22 binding
COc1ccc(/C=N/NC(=O)c2nc(-c3ccccc3)n(-c3ccccc3)n2)cc1OC	4.6	5.0	-27.5	-6.5	3.2	0.0
CCCNC(=O)N(C)C[C@@H]1Oc2cc(C#CC3CC3)ccc2S(=O)(=O)N([C@H](C)CO)C[C@H]1C	.	.	.	.	.	0.2
Cc1ccc2sc(N(CCCN(C)C)C(=O)c3ccc(S(=O)(=O)N4CCc5ccccc5C4)cc3)nc2c1C	25.9	.	.	14.1*	2.0	-0.7
COc1ccc([C@H]2C=C(C(=O)N3CCN(Cc4ccc5c(c4)OCO5)CC3)O[C@@H](OCc3ccc(CO)cc3)C2)cc1	.	.	.	.	.	0.1
COc1ccc(OC)c(NC(=O)COC(=O)c2ccc(S(=O)(=O)N3CCCCC3)cc2)c1	.	.	.	.	.	44.7*
O=C(O)c1ccc(N2C(=O)c3ccccc3C2=O)cc1[N+](=O)[O-]	.	.	.	.	.	43.4*
Cc1ccc2nc3c(cc(C(=O)NCCN4CCOCC4)c(=N)n3CCCN3CCOCC3)c(=O)n2c1	4.3	20.4	78.9*	0.4	-3.5	.
CCCCn1c(N)c(N(C)C(=O)C2CCCC2)c(=O)[nH]c1=O	-10.2	.	.	14.7*	.	0.0
CCOc1ccc2nc(N/C(N)=N/C(=S)Nc3ccc(OC)cc3)nc(C)c2c1	6.0	-8.1	-6.9	27.3*	12.5	-0.1
C[C@@H]1CN([C@H](C)CO)C(=O)Cc2cc(NC(=O)NC3CCCCC3)ccc2O[C@H]1CN(C)Cc1ccc2c(c1)OCO2	.	.	.	.	.	0.3
CC(=O)c1ccc(NC(=O)Nc2cccc(Cl)c2)cc1	-24.5	0.5	4.8	35.2*	-11.9	.
O=C(O)c1ccc(/C=N/N2CCN(Cc3cccc4ccccc34)CC2)cc1	-14.4	1.0	-6.0	191.9*	0.2	0.4
C[C@H](CO)N1C[C@H](C)[C@H](CN(C)Cc2cccc(C(=O)O)c2)Oc2ncc(C#CCN(C)C)cc2C1=O	.	.	.	.	.	-0.1
CCOC(=O)c1c(C)n(-c2ccc(C)cc2)c2c(C(C(C)=O)C(=O)O)c(Br)c(O)c(O)c12 (configuration not stated)	-14.8	8.1	-37.7	20.4*	-0.4	.
O=C(NCc1cn(-c2ccccc2)nc1-c1ccccc1)c1cccc([N+](=O)[O-])c1	18.5	-10.5	-0.2	1.8	-5.3	43.1*
O=C(O)CN1C(=O)C2(OCCCO2)c2ccccc21	7.7	-2.1	5.9	2.1	3.7	.
O=C(c1ccncc1)N1C[C@@H]2[C@H](c3ccccc31)[C@@H](CO)N2C(=O)c1ccccn1	.	.	.	.	.	0.1
O=C(c1cc2sccc2n1Cc1ccc(F)cc1)N1CCN(c2nc3ccccc3s2)CC1	10.8	-16.5	-18.5	-0.1	12.0	.
C[C@H](CO)N1C[C@H](C)[C@H](CN(C)C)Oc2ncc(-c3cccnc3)cc2C1=O	.	.	.	.	.	-0.7
O=C(N[C@H]1C=C[C@@H](CC(=O)N2CCCCC2)O[C@H]1CO)c1ccc2c(c1)OCO2	.	.	.	.	.	-0.1
C[C@H](CO)N1C[C@H](C)[C@@H](CN(C)S(=O)(=O)c2ccc(Cl)cc2)OCCCC[C@H](C)Oc2ccc(NC(=O)NC3CCCCC3)cc2C1=O	.	.	.	.	.	0.1
CCOC(=O)c1oc2cc(O)ccc2c(=O)c1-c1ccccc1OC	2.4	1.4	-12.6	-0.3	2.8	.
CCOC(=O)COc1ccc(S(=O)(=O)Nc2ccc3c(c2)OCO3)cc1	-15.4	-0.5	48.0*	13.7*	-4.4	.
C[C@H](O)C#Cc1ccc([C@@H]2[C@H](CO)N3CCCCN(C(=O)c4cccc(F)c4)C[C@@H]23)cc1	.	.	.	.	.	0.7
COc1ccc(C(=O)Nc2ccc(OCC(F)(F)C(F)F)c(C(F)(F)F)c2)cc1OC	3.4	-36.6	-9.6	17.8*	2.0	.
SMILES	ZTA counter	NS3 helicase inh	DNA FID counter	NR3A LBD binder	EBNA-1 inhibitor	FGF22 binding
COc1ccc(S(=O)(=O)N(C)C[C@@H]2Oc3c(NC(=O)C4CCOCC4)cccc3C(=O)N([C@H](C)CO)C[C@H]2C)cc1	.	.	.	.	.	0.0
Cc1ccc(NC(=O)Nc2ccc(F)cc2)cc1Cl	-7.2	3.8	4.1	27.9*	1.1	43.4*
CC(C)c1ccc(-c2cc(C(=O)N3CCOCC3)c3cc(Br)ccc3n2)cc1	3.8	-8.1	-12.3	18.6*	14.2	0.0
CCOC(=O)c1c(NC(=O)CSc2nnnn2-c2ccccc2)sc2c1CC(C)(C)NC2(C)C	1.4	-51.1	40.5*	-1.3	-0.8	-0.2
C/C(=N/NS(=O)(=O)c1ccc(C)cc1C)c1c[nH]c2ccccc12	.	-27.5	-11.9	11.2*	.	-0.4
CCCC#Cc1ccc2c(c1)O[C@@H](CN(C)Cc1ccccn1)[C@H](C)CN([C@H](C)CO)S2(=O)=O	.	.	.	.	.	-0.4
CC(=O)N(C)C[C@@H]1Oc2cc(C#Cc3cccc(F)c3)ccc2S(=O)(=O)N([C@@H](C)CO)C[C@H]1C	.	.	.	.	.	-0.4
O=C(N[C@@H]1CC[C@H](CC(=O)N2CCOCC2)O[C@H]1CO)c1cccc(F)c1	.	.	.	.	.	0.1
Cc1cccc(NC(=O)NC(C)C(c2cccs2)N2CCOCC2)c1 (configuration not stated)	-7.0	-3.5	-9.1	-6.2	-5.0	0.3
O=C(NCCc1ccncc1)[C@@H]1[C@@H](CO)[C@@H]2Cn3c(ccc(-c4ccc(F)cc4)c3=O)[C@H]1N2	.	.	.	.	.	-0.2
CC(=O)c1cccc(NC(=O)CN(c2cccc(F)c2)S(C)(=O)=O)c1	8.1	-1.9	-6.2	0.8	2.7	.
COc1ccc(Nc2nnc(SC(C(=O)Nc3ccc(OC)c(Cl)c3)c3ccccc3)s2)cc1 (configuration not stated)	-1.1	-15.3	0.8	25.2*	1.1	-0.2
Cc1[nH]n(-c2ccccc2)c(=O)c1C=Nc1ccc(S(=O)(=O)N=C(N)N)cc1	-14.3	9.1	-0.4	0.3	-7.1	0.2
CCOC(=O)C1(CCOC)CCN(Cc2ccncc2)CC1	-3.4	1.5	-1.7	1.2	1.9	43.2*
C[C@H](O)C#Cc1cnc2c(c1)C(=O)N([C@@H](C)CO)C[C@@H](C)[C@H](CN(C)C(=O)CC1CC1)O2	.	.	.	.	.	-0.1
Cc1csc2ncc(C(=O)Nc3ccc(C(F)(F)F)cc3)c(=O)n12	13.7	4.8	-1.0	-1.2	13.3	-0.2
Cc1cccc(Oc2cc(NC(=O)Cn3cnc([N+](=O)[O-])n3)cc([N+](=O)[O-])c2)c1	7.2	-21.7	26.1	27.4*	2.6	.
CC(CCc1ccccc1)NC(=O)COC(=O)c1cc(NS(=O)(=O)c2ccc(Cl)c([N+](=O)[O-])c2)ccc1O (configuration not stated)	-2.7	-3.2	-4.4	22.1*	-12.4	.
Cc1ccc(S(=O)(=O)Nc2ccc(-c3nc4ccc(C)cc4s3)cc2)cc1	-17.5	6.9	0.1	16.0*	-7.9	-0.4
COc1cccc(C(=O)Nc2nc(-c3ccc4c(c3)OCO4)cs2)c1	-25.8	-16.4	-6.4	25.3*	-10.3	0.1
O=[N+]([O-])c1cc(C(F)(F)F)ccc1NCCc1c[nH]c2ccc(O)cc12	0.8	7.4	17.9	28.8*	-12.1	.
